Source: PubChem BioAssay
NPY-Y1 antag = NPY-Y1 receptor antagonists, primary screen, cell-based | 1% of 200,000 active | HEK293-CNG Y1 cells, membrane potential fluorescence; NPY at EC95, then isoproterenol | Neuropeptide Y receptor type 1 (Homo sapiens), P25929 | inhibition, % at 3.6 µM;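 active means inhibition above the campaign mean inhibition of all tested compounds plus 3 SD, cut at about 20% in these data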;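 further: 0% = DMSO wells given NPY plus isoproterenol and 100% = isoproterenol alone without NPY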
Target sequence (P25929 whole entry, looked up): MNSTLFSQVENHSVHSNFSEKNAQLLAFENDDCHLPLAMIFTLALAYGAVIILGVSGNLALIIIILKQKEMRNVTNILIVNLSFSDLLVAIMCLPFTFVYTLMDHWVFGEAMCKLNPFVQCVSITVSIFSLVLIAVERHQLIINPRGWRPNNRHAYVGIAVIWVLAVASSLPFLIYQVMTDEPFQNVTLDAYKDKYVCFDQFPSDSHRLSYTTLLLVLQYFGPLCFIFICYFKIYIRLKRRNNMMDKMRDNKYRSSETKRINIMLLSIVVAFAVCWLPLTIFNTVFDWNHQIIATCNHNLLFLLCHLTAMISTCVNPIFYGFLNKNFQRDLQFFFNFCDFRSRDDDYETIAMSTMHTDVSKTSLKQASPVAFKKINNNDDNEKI
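Test system: HEK293 cells co-expressing NPY Y1 receptor and cyclic-nucleotide gated channel; Also added: NPY (25 nM), isoproterenol (1 µM), Ro 20-1724 (25 µM); Compound dosing: one concentration, 3.6 µM, in 0.4% DMSO; Timing: dye 3 h, compound 60 min room temperature, stimulation 45 min; Technique: Membrane-potential fluorescent dye readout.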
NPY Y2 blocker = NPY-Y2 receptor antagonists, primary screen, cell-based; Neuropeptide Y receptor type 2 (Homo sapiens), P49146; NPY-Y2 expressing cells, antagonist mode; inhibition, % at 2.7 µM; 0.99% of 140,000 active; in the data active means inhibition above about 17%;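 further: 0% = vehicle with agonist challenge and 100% = reference antagonist with challenge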
NPY1 pot ag = NPY-Y1 receptor potentiators or agonists, primary screen, cell-based; NPY-Y1 expressing cells, potentiator/agonist activation; 0.37% of 220,000 active; Neuropeptide Y receptor type 1 (Homo sapiens), P25929; activation, % at 3.6 µM; in the data active means activation above about 33%, passing the limit was not always enough;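 further: cells stimulated with NPY at EC10 then isoproterenol at EC100; 0% = low agonist plus stimulus and 100% = saturating agonist plus stimulus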
NPY-Y2 PAM-ag = NPY-Y2 potentiators or agonists, primary screen, cell-based. cells expressing NPY-Y2, potentiator/agonist read-out. activation, % at 3.6 µM. AID 1359, 2008. Neuropeptide Y receptor type 2 (Homo sapiens), P49146. 0.45% of 220,000 active; in the data active means activation above about 27%;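 further: cells stimulated with NPY near EC25 plus isoproterenol at EC100; 0% = vehicle plus submaximal agonist and 100% = vehicle plus saturating agonist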
Starred values were filed as active, the others as inactive; x = no result given. Only some compounds are listed: those with a hit (about 1.8% of all), similar ones and a draw of the others.

SMILES | NPY-Y1 antag | NPY Y2 blocker | NPY1 pot ag | NPY-Y2 PAM-ag
CS(=O)(=O)Nc1cccc(S(=O)(=O)N2CCN(C(=O)c3ccccc3)CC2)c1 | x | x | 3 | -5
O=C(O)CCCC(=O)Nc1nc(-c2ccc(F)cc2)cs1 | 4 | 1 | -13 | -7
CC1(C)CC(=O)C2=C(C1)OC(N)=C(C#N)C2c1cn(-c2ccccc2)nc1-c1ccc(F)cc1 (stereo not given) | -1 | 3 | 68* | 65*
Cc1cc(Cl)ccc1NC(=O)CSc1nnc(Cc2cccs2)n1Cc1ccco1 | 23* | 21* | -17 | -16
CCOC(=O)c1c(NC(=O)CSc2ncccn2)sc2c1CCN(Cc1ccccc1)C2 | 33* | 17* | -79 | -32
CCCCn1c2c(c(=N)c3c1CCC3)CCC2 | 4 | 4 | 10 | 15
CC[n+]1c(/C=C2\C=C(C)CC(C)(C)C2)sc2ccccc21 | 22* | 20* | -13 | -9
O=C(/C=C/c1cccc([N+](=O)[O-])c1)Nn1c(-c2ccccc2F)nc2ccccc2c1=O | 46* | 66* | -89 | -19
CCOC(=O)c1cc2c(=O)n3ccccc3nc2n(CCCOC)c1=NC(=O)c1ccncc1 | 3 | x | 7 | 2
CSc1ncccc1C(=O)OCC(=O)NC(C)C | 0 | x | -3 | 2
CCOC(=O)c1c(NC(=O)CN(CC)CC)sc2c1CCN(C(=O)OCC)C2 | 23* | 30* | -26 | -4
Cc1c(C#N)c(N)nc2c3c(sc12)NC(=O)CC3c1ccc(Cl)cc1 (stereo not given) | 34* | 42* | -39 | 0
O=C(NC1CCCC1)C(c1ccccc1)N(Cc1ccco1)C(=O)Cc1cccs1 (stereo not given) | 77* | 39* | -32 | -23
CCCc1[nH][nH]c(=O)c1C(c1cccc(Cl)c1)C(C#N)C#N (stereo not given) | 50* | 58* | -29 | -8
O=C(Cn1cncn1)N/N=C/c1ccccc1O | x | x | 0 | 11
Nc1c(C(=O)Nc2ccccc2)c2nc3ccccc3nc2n1-c1ccc(O)cc1 | x | x | 55* | 46*
Cc1ccccc1NC(=O)C(c1ccccc1)C1CCCC1 (stereo not given) | 26* | 23* | -19 | -8
Cc1ccc2[nH]c(=O)c(-c3nc4cc(C)ccn4c3NCc3ccco3)cc2c1 | -2 | 7 | 31 | 33*
O=C(Nc1cccc(C(F)(F)F)c1)C(SCCO)c1ccccc1 (stereo not given) | 2 | 1 | 8 | 4
CCc1ccccc1NC(=O)C1c2ccccc2Oc2ccccc21 | -3 | 7 | -7 | 9
O=C(COC(=O)c1ccc(O)cc1)Nc1ccccc1-c1ccccc1 | 2 | 6 | -4 | -2
Cc1ccc(N(CC(=O)N/N=C/c2ccc(OC3CSC3)cc2)S(=O)(=O)c2ccccc2)cc1 | 6 | 3 | -8 | -14
CC(C)[C@@H](C(=O)N1CCN(C(=O)OC(C)(C)C)CC1)n1cc(CCO)nn1 | -3 | x | 11 | 9
COC(=O)c1ccc(COc2ccccc2/C=N/O)o1 | x | x | 2 | -1
CC(C)(C)OC(=O)COc1cc(OCC(=O)OC(C)(C)C)c2c(=O)cc(-c3ccccc3)oc2c1 | 46* | 33* | -31 | -30
SMILES | NPY-Y1 antag | NPY Y2 blocker | NPY1 pot ag | NPY-Y2 PAM-ag
C=CCn1c(=N)n(CC(O)COc2ccccc2OC)c2ccccc21 (stereo not given) | 12 | 12 | -8 | -9
CC(C)(C)NCC(O)COc1ccc(Br)cc1 (stereo not given) | -11 | x | 108* | 97*
CCCOc1ccc2oc(=O)c3c(c2c1)CCCN3C(=O)CN1CCN(C(=O)c2ccco2)CC1 | -2 | 0 | -5 | 0
CCCC(=O)N(CCN(Cc1ccccc1)C(=O)CCC)Cc1ccccc1 | 56* | 25* | -15 | -12
O=C(Nc1ccc2ccccc2c1)C(c1ccccc1)C1CCCC1 (stereo not given) | 33* | 22* | -14 | -4
COc1ccc2[nH]c3c(=O)n(CCCCCC(=O)NCCC(C)C)c(=S)[nH]c3c2c1 | -1 | x | -19 | -17
CC(C)(O)C(=O)NN(C(=O)c1ccccc1)c1ccc2ccccc2c1 | 5 | -1 | 14 | -3
C=CCc1ccccc1OCC(O)CNC(=O)c1ccccc1C(=O)O (stereo not given) | x | x | 87* | 92*
Cn1c(C(=O)NCc2ccccn2)cc2c(=O)n(C)c3ccccc3c21 | -12 | -7 | 37* | 42*
COc1ccc(-c2cc(-c3ccccc3)c(C#N)c(S(C)=O)n2)cc1 (stereo not given) | -18 | -1 | 72* | 76*
Cc1cc(C)n(-c2nc(SCCN(C)C)c3c4c(sc3n2)COC(C)(C)C4)n1 | 147* | 78* | -167 | -59
COc1ccc2cc(Br)ccc2c1CC(=O)N(C)C | 1 | x | 14 | 2
Cc1oc(-c2ccc(Cl)cc2)cc1C(=O)/C(C#N)=C/Nc1ccccc1 | x | x | -7 | -5
C(=C\c1ccccc1)/CSc1nnc(-c2cnccn2)n1Cc1ccco1 | 17 | 22* | -17 | -16
CCN(NC(=O)C(O)(c1ccc(F)cc1)c1ccc(F)cc1)C(=O)c1ccccc1 | 23* | 25* | -20 | -26
Nc1nc(-c2ccccc2)c(N=Nc2cccc3ccccc23)s1 | -29 | -13 | 111* | 97*
COc1cc2c(cc1OC)CN(c1nc(CN3CCCCC3)nc3sc4c(c13)CCCC4)CC2 | 23* | 20* | -69 | -15
CCOC(=O)CSC1=C(C#N)C(c2ccc(Cl)cc2)CC(=O)N1 (stereo not given) | 2 | 2 | 10 | 0
CCOC(=O)C1(Cc2ccc(Cl)cc2)CCN(C(=O)c2cnc(C)cn2)CC1 | x | x | 14 | -10
Cc1ccc(N(Cc2cc3ccc(C)cc3[nH]c2=O)S(C)(=O)=O)c(C)c1 | x | x | 5 | 3
CCCCCn1c(=N)n(CC(O)COc2ccccc2OC)c2ccccc21 (stereo not given) | 25* | 35* | -76 | -28
CCOC(=O)c1c(N)n(-c2ccc(N)cc2)c2nc3ccccc3nc12 | 2 | -1 | 21 | 13
c1ccc(C2c3[nH]c4ccccc4c3CCN2Cc2cccn2-c2ccccn2)nc1 (stereo not given) | x | x | -1 | -29
O=C(c1ccccc1)N(NC(=O)C(O)(c1ccccc1)c1ccccc1)c1cccc(F)c1 | 53* | 31* | -44 | -4
CS(=O)(=O)N(CC(=O)NC1CCCC1)C1CCCCC1 | 3 | x | 1 | -14
CCOc1ccccc1CN(CCc1ccc2c(c1)OCO2)Cc1ccccn1 | 30* | 15 | -24 | -8
Cc1cc(NCCCn2ccnc2)n2nc(C)c(-c3ccccc3)c2n1 | -4 | 3 | -8 | 13
C=C1CC(C)OC(c2ccccc2OCC(O)CN2CCCCC2)C1 (stereo not given) | -10 | 3 | 75* | 70*
CCOC(=O)Cn1c(=O)oc2cc(S(=O)(=O)NCc3ccccn3)ccc21 | 0 | 1 | 0 | 3
